Source: article PMC2818804 (Journal of medicinal chemistry, 2010)
Converted amounts (≈) assume the structure as drawn.

Experiments:
firefly luciferase = firefly luciferase counter-assay; assay type: biochemical
PKM2 = PKM2 (Homo sapiens, UniProt P14618); test: steady-state kinetics of PEP and ADP in the PK-LDH coupled assay; assay type: biochemical; details: in the presence of activator (10 μM); PEP varied
[1] = kinetic solubility analysis; assay type: physicochemical; details: aqueous medium (not further specified)
Procedure, shortened: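 Solubility determined by quantitative nitrogen detection. Three separate experiments; average intra-assay %CV 4.5%.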

[2] = target: hPK, M2 (pyruvate kinase, human M2 isoform, PKM2) (Homo sapiens, UniProt P14618); test: luminescent pyruvate kinase-luciferase coupled assay; assay type: biochemical; details: read-out: hPK, M2 AC50, three separate experiments
Chain of hPK, M2 (pyruvate kinase, human M2 isoform, PKM2) (P14618 whole entry, canonical isoform): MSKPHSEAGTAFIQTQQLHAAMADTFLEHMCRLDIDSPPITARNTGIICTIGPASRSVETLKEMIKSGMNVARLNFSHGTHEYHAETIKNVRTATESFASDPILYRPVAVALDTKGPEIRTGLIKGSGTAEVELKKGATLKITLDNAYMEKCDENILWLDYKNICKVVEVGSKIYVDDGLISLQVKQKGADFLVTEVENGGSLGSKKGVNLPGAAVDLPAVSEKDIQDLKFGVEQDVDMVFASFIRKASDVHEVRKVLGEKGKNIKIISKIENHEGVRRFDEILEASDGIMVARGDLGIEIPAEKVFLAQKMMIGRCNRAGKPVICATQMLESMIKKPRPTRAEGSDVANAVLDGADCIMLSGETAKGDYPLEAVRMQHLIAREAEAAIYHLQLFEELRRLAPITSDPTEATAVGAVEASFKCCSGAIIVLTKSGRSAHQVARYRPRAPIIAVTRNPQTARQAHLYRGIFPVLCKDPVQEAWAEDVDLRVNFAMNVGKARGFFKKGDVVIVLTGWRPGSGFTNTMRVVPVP

Chain of PKM2 (P14618 whole entry): as the sequence (P14618 whole entry, canonical isoform) above

Structure (SMILES) | solubility [1] [µg/mL] | further results
COc1ccc(S(=O)(=O)N2CCN(S(=O)(=O)c3ccc4c(c3)OCCO4)CC2)cc1 [compound 2] |  | activation of firefly luciferase (firefly luciferase): did not activate; Vmax (PKM2): 265 pmols/min
O=S(=O)(c1ccc2c(c1)OCCO2)N1CCN(S(=O)(=O)c2c(F)cccc2F)CC1 [compound 10] | < 0.5 | 
COc1cc(F)c(S(=O)(=O)N2CCCN(S(=O)(=O)c3cccc(N)c3)CC2)c(F)c1 [compound 57] | 15.1 (≈ 32.7 µM) | 
O=S(=O)(N[C@H]1CC[C@H](NS(=O)(=O)c2c(F)cccc2F)CC1)c1ccc2c(c1)OCCO2 [compound 40] |  | AC50 [2]: 2110 nM
O=S(=O)(c1ccc2c(c1)OCCO2)N1CCCN(S(=O)(=O)c2c(F)cccc2F)CC1 [compound 34] | 2.7 (≈ 5.69 µM) | 
Nc1cccc(S(=O)(=O)N2CCN(S(=O)(=O)c3c(F)cccc3F)CC2)c1 [compound 56] | 3 (≈ 7.19 µM) | 
